# Results from ChEMBL document CHEMBL4024754, “Development of Potent, Protease-Resistant Agonists of the Parathyroid Hormone Receptor with Broad β Residue Distribution” (J Med Chem, 2017).
# Calls of active or inactive are those of the source. No cut-off for these calls is given here. Numbered stars: 1 amine (or outer) side, 2 acyl side, 3 side chain; on linkers, the order of the positions; unused ones are H or OH. Square brackets hold non-standard residues; d marks the D form. Peptide text beside a SMILES is read from it. * marks the point of attachment. NH(1S,2S-2-CONH2-cPent) = NC(=O)[C@H]1CCC[C@@H]1N*; X1 = O=C([C@H]1CCC[C@@H]1N[*:1])[*:2]; X2 = O=C([C@H]1CNC[C@@H]1N[*:1])[*:2]
# Tests used:
# [1] = test system: Mus musculus; assay: In vivo induction of excessive bloodstream calcium concentration in CD1 mouse at 20 nmol/kg, sc after 2 hrs by Ca2+/pH analyzer; assay type: organism-based
# Summary of the method: (§1)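 Female CD1 mice (9−12 weeks), n = 5, given 20 nmol/kg subcutaneously in 10 mM citrate/150 mM NaCl/0.05% Tween-80, pH 5.0. Tail vein blood taken before and at times after dosing. Ca2+ measured by Ca2+/pH analyzer. One-way ANOVA with Dunnett's test vs vehicle. Mean ± SEM.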
# [2] = biological target: T1, Parathyroid hormone/parathyroid hormone-related peptide receptor (Homo sapiens) (UniProt Q03431); assay: Displacement of [125I]-PTH(1 to 34 residues) from R0 state of human PTHR1 expressed in African green monkey COS7 cell membranes incubated for >1 hr in presence of GTPgammaS by gamma radiation method
# T1 sequence (whole entry): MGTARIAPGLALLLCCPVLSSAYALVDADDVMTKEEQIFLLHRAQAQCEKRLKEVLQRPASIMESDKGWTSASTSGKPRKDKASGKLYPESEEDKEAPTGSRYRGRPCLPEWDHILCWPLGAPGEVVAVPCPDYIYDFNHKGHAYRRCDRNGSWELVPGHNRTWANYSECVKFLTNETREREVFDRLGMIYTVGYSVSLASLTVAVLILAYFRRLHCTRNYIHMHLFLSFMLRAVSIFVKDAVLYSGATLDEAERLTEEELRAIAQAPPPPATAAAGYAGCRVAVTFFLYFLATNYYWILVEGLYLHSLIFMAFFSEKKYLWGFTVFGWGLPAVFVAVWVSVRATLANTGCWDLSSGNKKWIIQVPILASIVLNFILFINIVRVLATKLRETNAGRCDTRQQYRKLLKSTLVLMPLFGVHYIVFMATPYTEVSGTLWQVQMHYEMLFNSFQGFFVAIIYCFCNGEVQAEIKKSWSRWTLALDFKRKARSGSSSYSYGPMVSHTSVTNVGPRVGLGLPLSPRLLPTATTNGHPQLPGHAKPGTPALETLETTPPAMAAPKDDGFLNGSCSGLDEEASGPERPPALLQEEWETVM
# [3] = test system: Mus musculus; assay: In vivo induction of excessive bloodstream calcium concentration in CD1 mouse at 20 nmol/kg, sc up to 2 hrs by Ca2+/pH analyzer; assay type: organism-based; summary of the method: as §1
# [4] = biological target: T1, Parathyroid hormone/parathyroid hormone-related peptide receptor (Homo sapiens); assay: Agonist activity at human PTH1 receptor expressed in human GP2.3 cells assessed as induction of cAMP after 12 to 20 mins by luciferase reporter gene assay relative to PTH(1 to 34 residues)-NH2; assay type: functional, cell-based
# [5] = test system: Blood; assay: Drug level in CD1 mouse blood at 20 nmol/kg, sc measured up to 2 hrs; assay type: ADME, organism-based; settings: in vivo
# Summary of the method: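 Female CD1 mice, n = 5, 20 nmol/kg subcutaneously in citrate/NaCl/Tween-80 vehicle, pH 5.0. 2 μL serum from timed bleeds, mixed with CO2-independent medium, added to GP2.3 cells. Luminescence converted to peptide concentration via a standard curve.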
# [6] = Half life in Sprague-Dawley rat kidney homogenates at 12 uM by HPLC-MS analysis; assay type: ADME, tissue-based
# Summary of the method: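 Kidney homogenate (2.5 mg protein/mL, pH 7.4 Tris) spiked with peptide at 50 μg/mL (~12 μM), 37 °C, sampled 0−120 min. […] C18 UHPLC–Orbitrap MS quantified via y32 ion area ratio against calibration standards. Exponential decay fit, mean ± SD of two replicates.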
# [7] = biological target: T1, Parathyroid hormone/parathyroid hormone-related peptide receptor (Homo sapiens); assay: Agonist activity at extracellular domain truncate human PTH1 receptor expressed in GD5 cells assessed as induction of cAMP after 12 to 20 mins by luciferase reporter gene assay; assay type: functional, cell-based
# Summary of the method: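 HEK293-derived lines stably expressing Glosensor cAMP reporter plus full-length human PTHR1 (GP2.3) or ECD-truncated PTHR1 (GD5). Confluent monolayers preincubated at room temperature in CO2-independent medium with 0.5 mM D-luciferin until baseline stable (30 min), then varied agonist concentrations added. Maximal luminescence (12−20 min) used for sigmoidal variable-slope fits.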
# [8] = biological target: T1, Parathyroid hormone/parathyroid hormone-related peptide receptor (Homo sapiens); assay: Agonist activity at human PTH1 receptor expressed in human GP2.3 cells assessed as induction of cAMP at 0.1 to 100 nM preincubated with SGF for 5 secs followed by compound transfer to GP2.3 cells by luciferase reporter gene assay; assay type: functional, cell-based
# Summary of the method: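 Quenched at set times with 10× PBS, diluted into CO2-independent medium, serially 1:10, then added to confluent GP2.3 cells (HEK293, hPTHR1 plus Glosensor cAMP reporter) preloaded 30 min with 0.5 mM D-luciferin. Final 100–0.1 nM. Luminescence read; two technical replicates; variable-slope sigmoidal fit.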
# [9] = Stability in simulated gastric fluid assessed as pig pepsin-mediated proteolysis at 40 uM after 5 secs by RP-HPLC analysis; assay type: ADME, Sus scrofa; settings: isolated protein, 5 s
# Summary of the method: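 Proteolysis quenched by transfer into 10× PBS, pH 7.4, giving 40 μM peptide. Analysed by analytical C18 RP-HPLC, 10–60% acetonitrile/0.1% TFA over 50 min. Intact peptide quantified by integrating its peak. Duplicate reactions run concurrently, standard deviation.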
# [10] = Drug metabolism in Sprague-Dawley rat kidney homogenates assessed as protease mediated-drug degradation at 12 uM up to 5 mins by MALDI-TOF-MS analysis; assay type: ADME, tissue-based; settings: tissue homogenate
# Summary of the method: (§2)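 Perfused female Sprague-Dawley kidney homogenate in 50 mM Tris-HCl pH 7.4, diluted to 2.5 mg protein/mL. Peptide spiked at 50 μg/mL (~12 μM) and incubated at 37 °C. Timed samples quenched with equal volume 1% TFA, centrifuged, dried, reconstituted in 0.1% formic acid, mixed with DHB matrix. Fragments identified by MALDI-TOF MS.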
# [11] = biological target: T1, Parathyroid hormone/parathyroid hormone-related peptide receptor (Homo sapiens); assay: Agonist activity at human PTH1 receptor expressed in human GP2.3 cells assessed as induction of cAMP at 0.1 to 100 nM preincubated with SIF for 10 mins followed by compound transfer to GP2.3 cells by luciferase reporter gene assay; assay type: functional, cell-based
# Summary of the method: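 Simulated intestinal fluid containing pancreatin, pH 6.8, prepared fresh and kept at 37 °C. Peptide incubated in it as for gastric fluid. Quenched 1:1 with 50% acetonitrile/1% TFA. Quenched samples serially diluted in CO2-independent medium and applied to luciferin-preloaded GP2.3 cells at 100−0.1 nM final. Luminescence read. Two technical replicates.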
# [12] = Drug metabolism in Sprague-Dawley rat kidney homogenates assessed as protease-mediated metabolite formation at 12 uM after 5 mins by MALDI-TOF-MS analysis; assay type: ADME, tissue-based; settings: tissue homogenate; summary of the method: as §2
# [13] = Drug metabolism in Sprague-Dawley rat kidney homogenates assessed as protease mediated-drug degradation at 12 uM up to 15 mins by MALDI-TOF-MS analysis; assay type: ADME, tissue-based; settings: tissue homogenate; summary of the method: as §2
# [14] = biological target: T1, Parathyroid hormone/parathyroid hormone-related peptide receptor (Homo sapiens); assay: Agonist activity at human PTH1 receptor expressed in human GP2.3 cells assessed as induction of cAMP at 0.1 to 100 nM preincubated with protease activity quenched SGF up to 4 hrs followed by compound transfer to GP2.3 cells by luciferase reporter gene assay; assay type: functional, cell-based
# Summary of the method: (§3)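 Control samples: simulated gastric fluid neutralized with 10× PBS, or intestinal fluid mixed with acetonitrile/TFA quench solution, before adding peptide. Gastric controls held up to 4 h. Then diluted and tested on luciferin-loaded GP2.3 cells at 100−0.1 nM final, alongside freshly prepared peptide.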
# [15] = biological target: T1, Parathyroid hormone/parathyroid hormone-related peptide receptor (Homo sapiens); assay: Agonist activity at human PTH1 receptor expressed in human GP2.3 cells assessed as induction of cAMP at 0.1 to 100 nM preincubated with protease activity quenched SIF followed by compound transfer to GP2.3 cells by luciferase reporter gene assay; assay type: functional, cell-based; summary of the method: as §3
SMILES,Activity [1],inhibition [2],Activity [3],fold change (FC) [4],Drug uptake [5],half-life at 12 µM [6] [min],Activity [7],Activity [8],Stability [9],Drug metabolism [10],Activity [11],Drug metabolism [12],Drug metabolism [13],Activity [14],Activity [15]
"CC[C@H](C)[C@H](NC(=O)[C@H](CCC(=O)O)NC(=O)[C@H](CO)NC(=O)[C@@H](NC(=O)[C@@H](N)CO)C(C)C)C(=O)N[C@@H](CCC(N)=O)C(=O)N[C@@H](CC(C)C)C(=O)N[C@@H](CCSC)C(=O)N[C@@H](Cc1cnc[nH]1)C(=O)N[C@@H](CC(N)=O)C(=O)N[C@@H](CC(C)C)C(=O)NCC(=O)N[C@@H](CCCCN)C(=O)N[C@H]1CCC[C@@H]1C(=O)N[C@@H](CC(C)C)C(=O)N[C@@H](CC(N)=O)C(=O)N[C@@H](CO)C(=O)N[C@H]1CCC[C@@H]1C(=O)N[C@@H](CCC(=O)O)C(=O)N[C@@H](CCCNC(=N)N)C(=O)N[C@H](C(=O)N[C@H]1CNC[C@@H]1C(=O)N[C@@H](Cc1c[nH]c2ccccc12)C(=O)N[C@@H](CC(C)C)C(=O)N[C@@H](CCCNC(=N)N)C(=O)N[C@H]1CNC[C@@H]1C(=O)N[C@@H](CCCCN)C(=O)N[C@@H](CC(C)C)C(=O)N[C@@H](CCC(N)=O)C(=O)N[C@H]1CCC[C@@H]1C(=O)N[C@H](C(=O)N[C@@H](Cc1cnc[nH]1)C(=O)N[C@@H](CC(N)=O)C(=O)N[C@H]1CCC[C@@H]1C(N)=O)C(C)C)C(C)C (H-SVSEIQLMHNLGK[X1]LNS[X1]ERV[X2]WLR[X2]KLQ[X1]VHN-{NH(1S,2S-2-CONH2-cPent)})",Non-Toxic,Active,Toxic,3.2,Active,,,,,,,,,,
CC[C@H](C)[C@H](NC(=O)[C@H](CCC(=O)O)NC(=O)[C@H](CO)NC(=O)[C@@H](NC(=O)[C@@H](N)CO)C(C)C)C(=O)N[C@@H](CCC(N)=O)C(=O)N[C@@H](CC(C)C)C(=O)N[C@@H](CCSC)C(=O)N[C@@H](Cc1cnc[nH]1)C(=O)N[C@@H](CC(N)=O)C(=O)N[C@@H](CC(C)C)C(=O)NCC(=O)N[C@@H](CCCCN)C(=O)N[C@@H](Cc1cnc[nH]1)C(=O)N[C@@H](CC(C)C)C(=O)N[C@@H](CC(N)=O)C(=O)N[C@@H](CO)C(=O)N[C@@H](CCSC)C(=O)N[C@@H](CCC(=O)O)C(=O)N[C@@H](CCCNC(=N)N)C(=O)N[C@H](C(=O)N[C@@H](CCC(=O)O)C(=O)N[C@@H](Cc1c[nH]c2ccccc12)C(=O)N[C@@H](CC(C)C)C(=O)N[C@@H](CCCNC(=N)N)C(=O)N[C@@H](CCCCN)C(=O)N[C@@H](CCCCN)C(=O)N[C@@H](CC(C)C)C(=O)N[C@@H](CCC(N)=O)C(=O)N[C@@H](CC(=O)O)C(=O)N[C@H](C(=O)N[C@@H](Cc1cnc[nH]1)C(=O)N[C@@H](CC(N)=O)C(=O)N[C@@H](Cc1ccccc1)C(N)=O)C(C)C)C(C)C,Non-Toxic,Active,,,,1.9,Active,inactive,Unstable,Metabolite_Detected,inactive,Metabolite_Detected,Metabolite_Detected,Active,Active
